In ChEMBL document CHEMBL2407075, “Sulphonamido-quinoxalines: search for anticancer agent” (Eur J Med Chem, 2013):

What was measured:
SN12C = assay: Growth inhibition of human SN12C cells at 10 uM after 48 hrs by sulforhodamine B assay; type: functional; conditions: read-out: GI
Procedure, shortened: (§1)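 Single-dose screen at 10 µM across the NCI 60 panel. Cells in RPMI 1640 with 5% FBS and 2 mM L-glutamine, plated at 5000–40,000/well and preincubated 24 h at 37 °C, 5% CO2. Drug in DMSO, 48 h exposure. Fixed with TCA, stained with SRB, A515 read. Percent growth is taken relative to untreated control, and inhibition is 100 minus growth.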

LOX IMVI = assay: Growth inhibition of human LOXIMVI cells at 10 uM after 48 hrs by sulforhodamine B assay; type: functional; conditions: read-out: GI; procedure, shortened: as §1
TK-10 = assay: Growth inhibition of human TK10 cells at 10 uM after 48 hrs by sulforhodamine B assay; type: functional; conditions: TK-10, 48 h, read-out: GI; procedure, shortened: as §1
NCI-H322M = assay: Growth inhibition of human NCI-H322M cells at 10 uM after 48 hrs by sulforhodamine B assay; type: functional; conditions: read-out: GI; procedure, shortened: as §1
SR = assay: Growth inhibition of human SR cells at 10 uM after 48 hrs by sulforhodamine B assay; type: functional; conditions: read-out: GI; procedure, shortened: as §1
MDA-MB-468 = assay: Growth inhibition of human MDA-MB-468 cells at 10 uM after 48 hrs by sulforhodamine B assay; type: functional; conditions: MDA-MB-468, 48 h, read-out: GI; procedure, shortened: as §1
[1] = Growth inhibition of human HCC2998 cells at 10 uM after 48 hrs by sulforhodamine B assay; type: functional; conditions: HCC 2998, 48 h, read-out: GI
Procedure, shortened: (§2)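 NCI-60 one-dose primary screen at a single 10 µM concentration. Cells in RPMI 1640 with 5% FBS, preincubated 24 h at 37 °C, 5% CO2. Drug exposure 48 h, then TCA fixation, SRB staining and absorbance at 515 nm. Percent growth calculated against time-zero and untreated control wells, then converted to percent growth inhibition.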

NCI-H23 = assay: Growth inhibition of human NCI-H23 cells at 10 uM after 48 hrs by sulforhodamine B assay; type: functional; conditions: NCI-H23, 48 h, read-out: GI; procedure, shortened: as §1
PC-3 = assay: Growth inhibition of human PC3 cells at 10 uM after 48 hrs by sulforhodamine B assay; type: functional; conditions: PC-3, 48 h, read-out: GI; procedure, shortened: as §1
SNB-19 = assay: Growth inhibition of human SNB19 cells at 10 uM after 48 hrs by sulforhodamine B assay; type: functional; conditions: SNB-19, 48 h, read-out: GI; procedure, shortened: as §1
U-251 = assay: Growth inhibition of human U251 cells at 10 uM after 48 hrs by sulforhodamine B assay; type: functional; conditions: U-251, 48 h, read-out: GI; procedure, shortened: as §1
786-0 = assay: Growth inhibition of human 786-0 cells at 10 uM after 48 hrs by sulforhodamine B assay; type: functional; conditions: 786-0, 48 h, read-out: GI
Procedure, shortened: (§3)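 Single-dose NCI-60 prescreen at 10 µM for 48 h at 37 °C and 5% CO2, using cells grown in RPMI 1640 with 5% FBS and 2 mM glutamine. Protein was measured by SRB after TCA fixation: 10% final for adherent lines, 16% for suspension lines. Absorbance was read at 515 nm. Percent growth inhibition was obtained by subtracting percent growth from 100.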

OVCAR-5 = assay: Growth inhibition of human OVCAR5 cells at 10 uM after 48 hrs by sulforhodamine B assay; type: functional; conditions: OVCAR-5, 48 h, read-out: GI; procedure, shortened: as §1
HCT-116 = assay: Growth inhibition of human HCT116 cells at 10 uM after 48 hrs by sulforhodamine B assay; type: functional; conditions: HCT-116, 48 h, read-out: GI; procedure, shortened: as §2
OVCAR-3 = assay: Growth inhibition of human OVCAR3 cells at 10 uM after 48 hrs by sulforhodamine B assay; type: functional; conditions: OVCAR-3, 48 h, read-out: GI; procedure, shortened: as §1
SK-MEL-5 = assay: Growth inhibition of human SK-MEL-5 cells at 10 uM after 48 hrs by sulforhodamine B assay; type: functional; conditions: SK-MEL-5, 48 h, read-out: GI; procedure, shortened: as §1
OVCAR-4 = assay: Growth inhibition of human OVCAR4 cells at 10 uM after 48 hrs by sulforhodamine B assay; type: functional; conditions: OVCAR-4, 48 h, read-out: GI; procedure, shortened: as §1
Malme-3M = assay: Growth inhibition of human MALME-3M cells at 10 uM after 48 hrs by sulforhodamine B assay; type: functional; conditions: read-out: GI; procedure, shortened: as §1
UO-31 = assay: Growth inhibition of human UO31 cells at 10 uM after 48 hrs by sulforhodamine B assay; type: functional; conditions: UO-31, 48 h, read-out: GI; procedure, shortened: as §1
SK-OV-3 = assay: Growth inhibition of human SKOV3 cells at 10 uM after 48 hrs by sulforhodamine B assay; type: functional; conditions: SK-OV-3, 48 h, read-out: GI; procedure, shortened: as §1
DU-145 = assay: Growth inhibition of human DU145 cells at 10 uM after 48 hrs by sulforhodamine B assay; type: functional; conditions: DU-145, 48 h, read-out: GI; procedure, shortened: as §3
UACC-257 = assay: Growth inhibition of human UACC257 cells at 10 uM after 48 hrs by sulforhodamine B assay; type: functional; conditions: UACC-257, 48 h, read-out: GI; procedure, shortened: as §1
SF-539 = assay: Growth inhibition of human SF539 cells at 10 uM after 48 hrs by sulforhodamine B assay; type: functional; conditions: SF-539, 48 h, read-out: GI; procedure, shortened: as §1
[2] = Oral bioavailability in human; type: ADME, organism-based; conditions: in silico prediction
K562 = assay: Growth inhibition of human K562 cells at 10 uM after 48 hrs by sulforhodamine B assay; type: functional; conditions: K562, 48 h, read-out: GI; procedure, shortened: as §1
[3] = Growth inhibition of human Hs 578T cells at 10 uM after 48 hrs by sulforhodamine B assay; type: functional; conditions: read-out: GI; procedure, shortened: as §2
MOLT-4 = assay: Growth inhibition of human MOLT4 cells at 10 uM after 48 hrs by sulforhodamine B assay; type: functional; conditions: MOLT-4, 48 h, read-out: GI; procedure, shortened: as §1
ACHN = assay: Growth inhibition of human ACHN cells at 10 uM after 48 hrs by sulforhodamine B assay; type: functional; conditions: read-out: GI; procedure, shortened: as §3
HT-29 = assay: Growth inhibition of human HT-29 cells at 10 uM after 48 hrs by sulforhodamine B assay; type: functional; conditions: HT-29, 48 h, read-out: GI; procedure, shortened: as §2
HOP-62 = assay: Growth inhibition of human HOP62 cells at 10 uM after 48 hrs by sulforhodamine B assay; type: functional; conditions: HOP-62, 48 h, read-out: GI; procedure, shortened: as §2
UACC-62 = assay: Growth inhibition of human UACC62 cells at 10 uM after 48 hrs by sulforhodamine B assay; type: functional; conditions: UACC-62, 48 h, read-out: GI; procedure, shortened: as §1
RXF 393 = assay: Growth inhibition of human RXF393 cells at 10 uM after 48 hrs by sulforhodamine B assay; type: functional; conditions: RXF 393, 48 h, read-out: GI; procedure, shortened: as §1
OVCAR-8 = assay: Growth inhibition of human OVCAR8 cells at 10 uM after 48 hrs by sulforhodamine B assay; type: functional; conditions: OVCAR-8, 48 h, read-out: GI; procedure, shortened: as §1
A498 = assay: Growth inhibition of human A498 cells at 10 uM after 48 hrs by sulforhodamine B assay; type: functional; conditions: A498, 48 h, read-out: GI; procedure, shortened: as §3
MDA-MB-435 = assay: Growth inhibition of human MDA-MB-435 cells at 10 uM after 48 hrs by sulforhodamine B assay; type: functional; conditions: MDA-MB-435, 48 h, read-out: GI; procedure, shortened: as §1

Structure (SMILES) | inhibition of growth at 10 µM (SN12C) | inhibition of growth at 10 µM (LOX IMVI) | inhibition of growth at 10 µM (TK-10) | inhibition of growth at 10 µM (NCI-H322M) | inhibition of growth at 10 µM (SR) | inhibition of growth at 10 µM (MDA-MB-468) | inhibition of growth at 10 µM [1] | inhibition of growth at 10 µM (NCI-H23) | inhibition of growth at 10 µM (PC-3) | inhibition of growth at 10 µM (SNB-19) | inhibition of growth at 10 µM (U-251) | inhibition of growth at 10 µM (786-0) | inhibition of growth at 10 µM (OVCAR-5) | inhibition of growth at 10 µM (HCT-116) | inhibition of growth at 10 µM (OVCAR-3) | inhibition of growth at 10 µM (SK-MEL-5) | inhibition of growth at 10 µM (OVCAR-4) | inhibition of growth at 10 µM (Malme-3M) | inhibition of growth at 10 µM (UO-31) | inhibition of growth at 10 µM (SK-OV-3) | further results
O=S(=O)(Nc1ccc(Cl)cc1)c1ccc2nc(-c3ccccc3)c(-c3ccccc3)nc2c1 | 26.9% | 38.4% | 2.84% | 32.8% | 88.1% | 76.8% | 37.9% | 26.6% | 60% | 31.9% | 39.5% | 66.9% | 18.3% | 59.6% | 28.8% | 74% | 30.3% | 6.64% | 29.2% | 18.5% | inhibition of growth at 10 µM (DU-145): 24.4%; inhibition of growth at 10 µM (UACC-257): 17.9%; inhibition of growth at 10 µM (SF-539): 25.9%; bioavailability [2]: 100%; inhibition of growth at 10 µM (K562): 55.6%; inhibition of growth at 10 µM [3]: 37.5%; inhibition of growth at 10 µM (MOLT-4): 60.8%; inhibition of growth at 10 µM (ACHN): 23.9%; inhibition of growth at 10 µM (HT-29): 70.4%; inhibition of growth at 10 µM (HOP-62): 12.8%; inhibition of growth at 10 µM (UACC-62): 30.6%; inhibition of growth at 10 µM (RXF 393): 98.8%; inhibition of growth at 10 µM (OVCAR-8): 34.8%; inhibition of growth at 10 µM (A498): 44.3%; inhibition of growth at 10 µM (MDA-MB-435): 35.6%
O=S(=O)(Nc1ccccn1)c1ccc2nc(-c3ccccc3)c(-c3ccccc3)nc2c1 | 38.5% | 63.3% | 30.2% | 59.4% | -3.25% | -4.67% | 60.6% | 46.5% | 72.2% | 43.6% | 56.5% | 99.2% | 24.3% | 72.1% | 48.9% | -6.25% | 40.1% | 32.9% | 45.2% | 44.9% | inhibition of growth at 10 µM (DU-145): 37.4%; inhibition of growth at 10 µM (UACC-257): 42.5%; inhibition of growth at 10 µM (SF-539): 61.9%; bioavailability [2]: 100%; inhibition of growth at 10 µM (K562): 64.4%; inhibition of growth at 10 µM [3]: 76.3%; inhibition of growth at 10 µM (MOLT-4): 86.8%; inhibition of growth at 10 µM (ACHN): 34.3%; inhibition of growth at 10 µM (HT-29): 81.7%; inhibition of growth at 10 µM (HOP-62): 22.8%; inhibition of growth at 10 µM (UACC-62): 41.1%; inhibition of growth at 10 µM (RXF 393): -40.4%; inhibition of growth at 10 µM (OVCAR-8): 52.8%; inhibition of growth at 10 µM (A498): 70.2%; inhibition of growth at 10 µM (MDA-MB-435): 54.2%
